Assay [1] has as its target Epidermal growth factor receptor (Homo sapiens, UniProt P00533). The experiment in a line: Inhibition of wild-type EGFR (unknown origin) using substrate-biotin by ELISA-based mobility shift assay. (In general: An ELISA detects its analyte on a solid surface through an enzyme-linked reagent.)
Assay [2] concerns A549. As to the kind of experiment: Cell cycle arrest in human A549 cells assessed as accumulation of cells at S phase at 0.36 uM after 24 hrs by propidium iodide staining-based flow cytometric analysis (reference value: 32.13%). It is filed as functional. The method in brief:
(§1)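 A549 cells seeded at 1×10^5 per well, grown 24 h, then treated 24 h with vehicle (0.1% DMSO) or compound at several concentrations. Cells fixed in ice-cold 70% ethanol at 4 °C for 12 h, washed in PBS, treated with 1 mg/mL RNase for 30 min at 37 °C, stained with propidium iodide 30 min in the dark. DNA content measured by flow cytometry.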
(In flow cytometry, cells or beads pass a laser one at a time.)

The subject of assay [3] is A549. As to the kind of experiment: Antiproliferative activity against human A549 cells after 72 hrs by MTT assay. It counts as functional, cell-based. The note with it: A549, 72 h. The method in brief:
(§2)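 MTT assay; cells grown as monolayers in DMEM or RPMI1640 with 10% FBS at 37 °C, 5% CO2 for 24 h, then compound added for 72 h. MTT at 5 μg/mL for 4 h at 37 °C, formazan dissolved in DMSO, absorbance read at 492 nm with 630 nm reference. Each compound tested three times per line; IC50 from averaged determinations.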

Assay [4] concerns A549. As to the kind of experiment: Cell cycle arrest in human A549 cells assessed as accumulation of cells at G2/M phase at 0.72 uM after 24 hrs by propidium iodide staining-based flow cytometric analysis (reference value: 2.65%). It is filed as functional. The method in brief:
as §1

For assay [5], the system named is A549. As to the kind of experiment: Cell cycle arrest in human A549 cells assessed as accumulation of cells at S phase at 0.72 uM after 24 hrs by propidium iodide staining-based flow cytometric analysis (reference value: 32.13%). It counts as functional. The method in brief: as §1
The next assay is filed under the species Homo sapiens. As to the kind of experiment: Selectivity ratio of IC50 for wild-type EGFR (unknown origin) to IC50 for EGFR T790M/L858R double mutant (unknown origin).
In assay [6] the test system is A549. The experiment in a line: Cell cycle arrest in human A549 cells assessed as accumulation of cells at G0/G1 phase at 0.72 uM after 24 hrs by propidium iodide staining-based flow cytometric analysis (reference value: 65.22%). It counts as functional. The method in brief: as §1
For assay [7], the system named is NCI-H1975. As to the kind of experiment: Induction of apoptosis in human NCI-H1975 assessed as induction of cell structure destruction at 0.25 uM by H33342 staining-based inverted fluorescence microscopic analysis. It is filed as functional. The method in brief:
(§3)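 H1975 cells stained with Hoechst 33342 after treatment, alongside an untreated control. Nuclear blue fluorescence, dye uptake, chromatin condensation and cell structure viewed under an inverted fluorescence microscope.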

For assay [8], the target named is Epidermal growth factor receptor (Homo sapiens, UniProt P00533, L858R/T790M). As to the kind of experiment: Inhibition of EGFR T790M/L858R double mutant (unknown origin) using substrate-biotin by ELISA-based mobility shift assay.
Chain of Epidermal growth factor receptor (Homo sapiens, UniProt P00533, L858R/T790M) (P00533 25-1210 T790M/L858R limits assumed): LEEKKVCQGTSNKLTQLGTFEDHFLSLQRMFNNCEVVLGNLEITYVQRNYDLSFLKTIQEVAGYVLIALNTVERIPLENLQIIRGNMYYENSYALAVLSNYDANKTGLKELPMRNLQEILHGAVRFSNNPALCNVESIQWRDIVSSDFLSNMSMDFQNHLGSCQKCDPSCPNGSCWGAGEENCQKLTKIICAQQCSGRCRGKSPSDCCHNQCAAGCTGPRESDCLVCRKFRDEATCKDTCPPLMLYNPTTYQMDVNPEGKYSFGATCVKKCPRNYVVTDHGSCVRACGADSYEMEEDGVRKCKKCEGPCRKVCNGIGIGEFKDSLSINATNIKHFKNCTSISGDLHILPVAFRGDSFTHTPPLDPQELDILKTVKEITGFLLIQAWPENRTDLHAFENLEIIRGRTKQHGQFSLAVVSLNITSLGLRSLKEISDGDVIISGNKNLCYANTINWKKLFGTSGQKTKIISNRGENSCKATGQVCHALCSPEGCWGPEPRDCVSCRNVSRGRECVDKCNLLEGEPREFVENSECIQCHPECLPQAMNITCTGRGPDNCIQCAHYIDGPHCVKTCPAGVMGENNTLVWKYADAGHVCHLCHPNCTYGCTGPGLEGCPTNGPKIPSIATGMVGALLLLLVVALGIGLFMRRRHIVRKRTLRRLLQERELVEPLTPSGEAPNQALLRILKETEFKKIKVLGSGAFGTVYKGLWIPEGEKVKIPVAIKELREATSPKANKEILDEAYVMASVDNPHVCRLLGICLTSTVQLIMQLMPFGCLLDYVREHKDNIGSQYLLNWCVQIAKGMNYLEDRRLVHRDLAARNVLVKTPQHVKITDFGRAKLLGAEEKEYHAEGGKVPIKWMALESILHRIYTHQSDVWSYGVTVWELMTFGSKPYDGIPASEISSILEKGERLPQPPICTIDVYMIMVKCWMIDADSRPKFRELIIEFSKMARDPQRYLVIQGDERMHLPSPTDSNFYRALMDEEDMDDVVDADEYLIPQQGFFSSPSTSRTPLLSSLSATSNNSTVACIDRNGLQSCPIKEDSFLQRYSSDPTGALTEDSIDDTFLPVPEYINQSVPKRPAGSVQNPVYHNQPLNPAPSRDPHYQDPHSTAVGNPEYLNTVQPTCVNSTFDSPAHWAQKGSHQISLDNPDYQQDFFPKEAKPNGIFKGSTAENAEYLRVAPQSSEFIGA
Assay [9] concerns A549. As to the kind of experiment: Cell cycle arrest in human A549 cells assessed as accumulation of cells at G0/G1 phase at 0.36 uM after 24 hrs by propidium iodide staining-based flow cytometric analysis (reference value: 65.22%). It counts as functional. The method in brief:
as §1

Assay [10] deals with A549. The experiment in a line: Cell cycle arrest in human A549 cells assessed as accumulation of cells at S phase at 1.80 uM after 24 hrs by propidium iodide staining-based flow cytometric analysis (reference value: 32.13%). It is filed as functional. The method in brief: as §1
Assay [11] has as its system A549. As to the kind of experiment: Cell cycle arrest in human A549 cells assessed as accumulation of cells at G0/G1 phase at 1.80 uM after 24 hrs by propidium iodide staining-based flow cytometric analysis (reference value: 65.22%). It counts as functional. The method in brief:
as §1

In a further assay the test system is HepG2. The experiment in a line: Antiproliferative activity against human HepG2 cells after 72 hrs by MTT assay. Conditions: HepG2, 72 h. It counts as functional, cell-based. The method in brief: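 MTT assay; cells grown as monolayers in DMEM or RPMI1640 with 10% FBS at 37 °C, 5% CO2 for 24 h, then compound added for 72 h. Each compound tested three times per line; IC50 from averaged determinations.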
A general note: Tetrazolium dyes change colour on reduction, which living cells bring about.

Assay [12] concerns NCI-H1975. The experiment in a line: Induction of apoptosis in human NCI-H1975 assessed as induction of chromatin shrinkage at 0.25 uM by H33342 staining-based inverted fluorescence microscopic analysis. It is filed as functional, cell-based. The method in brief: as §3
For assay [13], the system named is A549. The experiment in a line: Cell cycle arrest in human A549 cells assessed as accumulation of cells at G2/M phase at 1.80 uM after 24 hrs by propidium iodide staining-based flow cytometric analysis (reference value: 2.65%). It is filed as functional. The method in brief:
as §1

Assay [14] concerns NCI-H1975. The experiment in a line: Antiproliferative activity against human NCI-H1975 cells after 72 hrs by MTT assay. It is filed as functional, cell-based. Conditions: NCI-H1975, 72 h. The method in brief:
as §2

The test system of assay [15] is NCI-H1975. As to the kind of experiment: Induction of apoptosis in human NCI-H1975 assessed as induction of membrane damage at 0.25 uM by H33342 staining-based inverted fluorescence microscopic analysis. It is filed as functional, cell-based. The method in brief: as §3
The test system of assay [16] is A549. The experiment in a line: Cell cycle arrest in human A549 cells assessed as accumulation at G2/M phase after 24 hrs by propidium iodide staining-based flow cytometric analysis. It counts as functional. The method in brief:
as §1

The test system of assay [17] is NCI-H1975. As to the kind of experiment: Induction of apoptosis in human NCI-H1975 assessed as induction of chromatin shrinkage at 0.25 uM by acridine orange staining-based fluorescence assay. It counts as functional, cell-based. The method in brief:
(§4)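 H1975 cells stained with acridine orange after treatment, alongside an untreated control group. Cell and chromatin morphology assessed by fluorescence imaging.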

Assay [18] relates to A549. The experiment in a line: Cell cycle arrest in human A549 cells assessed as accumulation of cells at G2/M phase at 0.36 uM after 24 hrs by propidium iodide staining-based flow cytometric analysis (reference value: 2.65%). It counts as functional. The method in brief: as §1
The test system of assay [19] is NCI-H1975. The experiment in a line: Induction of apoptosis in human NCI-H1975 assessed as formation of cells with sharp edge at 0.25 uM by acridine orange staining-based fluorescence assay. It is filed as functional, cell-based. The method in brief:
as §4

Assay [20] concerns NCI-H1975. As to the kind of experiment: Induction of apoptosis in human NCI-H1975 at 0.25 uM by acridine orange staining-based fluorescence assay. It is filed as functional, cell-based. The method in brief:
as §4

The source of these data is ChEMBL document CHEMBL4411272, “Design, synthesis and biological evaluation of AZD9291 derivatives as selective and potent EGFRL858R/T790M inhibitors” (Eur J Med Chem, 2019).

Active and inactive are the calls of the source. The calls are words filed in the database; no cut-off is given here.

In general, IC50 refers to the concentration that inhibits the measured activity by half.

Chain of Epidermal growth factor receptor (Homo sapiens, UniProt P00533) (P00533 whole entry): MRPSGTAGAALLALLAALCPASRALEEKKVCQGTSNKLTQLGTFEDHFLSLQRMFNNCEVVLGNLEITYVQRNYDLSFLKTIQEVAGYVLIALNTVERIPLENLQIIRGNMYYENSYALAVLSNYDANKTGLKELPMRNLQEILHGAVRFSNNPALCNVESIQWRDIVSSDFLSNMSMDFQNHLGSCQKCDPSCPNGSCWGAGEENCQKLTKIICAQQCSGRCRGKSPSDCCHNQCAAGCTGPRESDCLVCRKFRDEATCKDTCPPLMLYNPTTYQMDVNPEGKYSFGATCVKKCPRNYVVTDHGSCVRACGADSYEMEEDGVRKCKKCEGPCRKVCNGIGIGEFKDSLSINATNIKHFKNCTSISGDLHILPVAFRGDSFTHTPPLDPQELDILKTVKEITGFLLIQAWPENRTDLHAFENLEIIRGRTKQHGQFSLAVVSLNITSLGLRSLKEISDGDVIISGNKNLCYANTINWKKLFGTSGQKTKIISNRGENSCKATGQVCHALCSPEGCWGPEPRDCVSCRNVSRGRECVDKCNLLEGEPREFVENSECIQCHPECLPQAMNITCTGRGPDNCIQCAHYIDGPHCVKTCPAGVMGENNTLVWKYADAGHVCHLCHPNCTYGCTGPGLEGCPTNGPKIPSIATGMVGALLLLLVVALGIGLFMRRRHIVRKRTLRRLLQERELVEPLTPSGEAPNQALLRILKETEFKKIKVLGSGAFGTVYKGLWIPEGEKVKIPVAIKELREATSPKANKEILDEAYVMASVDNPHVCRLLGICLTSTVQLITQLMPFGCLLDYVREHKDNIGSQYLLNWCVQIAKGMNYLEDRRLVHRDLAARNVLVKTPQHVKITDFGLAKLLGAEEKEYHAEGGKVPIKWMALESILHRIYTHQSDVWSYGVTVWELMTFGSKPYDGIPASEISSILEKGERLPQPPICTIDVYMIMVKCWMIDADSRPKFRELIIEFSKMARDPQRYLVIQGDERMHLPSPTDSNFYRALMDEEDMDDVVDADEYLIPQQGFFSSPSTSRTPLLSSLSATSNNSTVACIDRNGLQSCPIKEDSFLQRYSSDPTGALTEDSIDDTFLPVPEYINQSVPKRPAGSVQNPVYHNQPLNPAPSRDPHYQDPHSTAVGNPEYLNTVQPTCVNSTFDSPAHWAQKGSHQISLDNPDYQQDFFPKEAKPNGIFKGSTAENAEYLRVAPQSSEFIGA

For the molecule `CCC/C=C\C(=O)Nc1cc(Nc2nc(C)cc(-c3cn(C)c4ccccc34)n2)c(OC)cc1N(C)CCN(C)C`, the IC50 in assay [1] came to 1530 nM; in the assay with A549 [3], 329 nM; in assay [8] it was 8 nM; in the assay on HepG2, 365 nM; with NCI-H1975 [14] it was 254 nM. The Activity in the assay on A549 [2] amounted to 37.15%; in the assay with A549 [4], 15.28%; in the assay with A549 [5], 39.81%; in the assay on A549 [6], 44.91%; in the assay on A549 [9], 56.78%; in the assay with A549 [10] it was 38.24%. The Activity in the assay with A549 [11] was 39.55%; with A549 [13] it was 22.24%; with A549 [16], “Dose-dependent effect”; in the assay with A549 [18], 6.07%. Moreover, in the assay filed under Homo sapiens, the Ratio IC50 came to 191. In addition, the outcome in the assay with NCI-H1975 [7], in the assay on NCI-H1975 [12], with NCI-H1975 [15], in the assay with NCI-H1975 [17], in the assay with NCI-H1975 [19] and in the assay on NCI-H1975 [20] was Active.
`C=C(Cl)C(=O)Nc1cc(Nc2ncc(C#N)c(-c3cn(C)c4ccccc34)n2)c(OC)cc1N(C)CCN(C)C`: the IC50 is 137 nM in assay [1]; 133 nM with A549 [3]; 20 nM in assay [8]; 115 nM in the assay with HepG2; 1620 nM with NCI-H1975 [14]. In the assay listed under Homo sapiens, the Ratio IC50 came to 6.9.
